Laboratory results: ChEMBL document CHEMBL1681789, “New bichalcone analogs as NF-κB inhibitors and as cytotoxic agents inducing Fas/CD95-dependent apoptosis” (Bioorg Med Chem, 2011)
Calls of active or inactive are those of the source. The rule behind the calls is not given here.

Key:
[1] = Inhibition of Nitric oxide synthase activity in mouse BV2 cells assessed as LPS-induced NO production after 24 hrs by Griess reaction; assay type: cell-based; conditions: BV-2, 24 h
Outline: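 Murine BV2 microglia were cultured in DMEM with 5% FBS and given 1–50 µM drug with 0.5 µg/mL LPS. Nitrite accumulated in the medium over 24 h was measured by Griess reagent. IC50 values are means ± SEM from 3–6 experiments on different days using different passages.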

KB [2] = assay: Cytotoxicity against human KB cells after 3 days; assay type: functional; conditions: 72 h
Outline: (§1)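 Seeded at 1500–7500 cells/well; compounds added from DMSO-diluted stock. After 3 days, attached cells were fixed with cold 50% TCA, stained with 0.4% sulforhodamine B and read at 562 nm. EC50 is the concentration reducing growth by 50%, averaged over at least three independent determinations. Cells were grown in RPMI-1640 with […], 0.25% bicarbonate and 10% FBS.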

A549 [3] = assay: Cytotoxicity against human A549 cells after 3 days; assay type: functional; conditions: A549, 72 h; outline: as §1
DU-145 [4] = assay: Cytotoxicity against human DU145 cells after 3 days; assay type: functional; conditions: DU-145, 72 h; outline: as §1
HCT-8 [5] = assay: Cytotoxicity against human HCT8 cells after 3 days; assay type: functional; conditions: HCT-8, 72 h; outline: as §1
BV-2 [6] = assay: Inhibition of NADPH oxidase mediated-ROS production in mouse BV2 cells; assay type: cell-based
Outline: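 Compounds were incubated with 50 µg microglial cell homogenate for 20 min at 37 °C in the dark. Superoxide production was started with 200 µM NADPH, and chemiluminescence was followed for 30 min; the AUC represents ROS production. DPI served as positive control.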

A549 [7] = assay: Cytotoxicity against human A549 cells at 20 ug/ml after 3 days; assay type: functional, cell-based
HCT-8 [8] = assay: Cytotoxicity against human HCT8 cells at 20 ug/ml after 3 days; assay type: functional, cell-based
KB [9] = assay: Cytotoxicity against human KB cells at 20 ug/ml after 3 days; assay type: functional, cell-based
DU-145 [10] = assay: Cytotoxicity against human DU145 cells at 20 ug/ml after 3 days; assay type: functional, cell-based
BV-2 [11] = assay: Inhibition of NF-kappaB nuclear translocation in LPS-stimulated mouse BV2 cells at 1 uM by Western blotting; assay type: cell-based
BV-2 [12] = assay: Reduction in iNOS protein expression in LPS-stimulated mouse BV2 cells at 1 uM by Western blotting

| SMILES | IC50 [1] | GI50 (KB [2]) | GI50 (A549 [3]) | GI50 (DU-145 [4]) | GI50 (HCT-8 [5]) | inhibition (BV-2 [6]) | Activity (A549 [7]) | Activity (HCT-8 [8]) | Activity (KB [9]) | Activity (DU-145 [10]) | inhibition (BV-2 [11]) | inhibition (BV-2 [12]) |
| --- | --- | --- | --- | --- | --- | --- | --- | --- | --- | --- | --- | --- |
| COc1cc(C(=O)/C=C/c2ccccc2)cc(CN2CCN(c3ccc(C(=O)/C=C/c4ccccc4)cc3)CC2)c1O | 2100 nM | > 35800 nM | > 35800 nM | > 35800 nM | 25800 nM | inactive |  |  |  |  |  |  |
| Cn1cccc1/C=C/C(=O)c1ccc(N2CCN(Cc3cc(C(=O)/C=C/c4cccn4C)ccc3O)CC2)cc1 | 1200 nM |  |  |  |  | inactive | inactive | inactive | inactive | inactive |  |  |
| O=C(/C=C/c1ccccc1)c1ccc(N2CCN(Cc3cc(C(=O)/C=C/c4ccccc4)ccc3O)CC2)cc1 | 2800 nM |  |  |  |  | inactive | inactive | inactive | inactive | inactive |  |  |
| COC(=O)[C@@H](N)CCCNC(=N)N[N+](=O)[O-] [L-NAME] | 18900 nM |  |  |  |  |  |  |  |  |  |  |  |
| CC(=O)O[C@H]1C(=O)[C@@]2(C)[C@H]([C@H](OC(=O)c3ccccc3)[C@]3(O)C[C@H](OC(=O)[C@H](O)[C@@H](NC(=O)c4ccccc4)c4ccccc4)C(C)=C1C3(C)C)[C@]1(OC(C)=O)CO[C@@H]1C[C@@H]2O [PACLITAXEL] |  | 5.16 nM | 7.6 nM | 5.23 nM | > 100 nM |  |  |  |  |  |  |  |
| O=C(/C=C/c1cccnc1)c1ccc(N2CCN(Cc3cc(C(=O)/C=C/c4cccnc4)ccc3O)CC2)cc1 | 300 nM | 1660 nM | 1470 nM | 2190 nM | 1400 nM | inactive |  |  |  |  | Active | Active |
| O=C(/C=C/c1ccc(Cl)cc1Cl)c1ccc(N2CCN(Cc3cc(C(=O)/C=C/c4ccc(Cl)cc4Cl)ccc3O)CC2)cc1 | 25700 nM |  |  |  |  | inactive | inactive | inactive | inactive | inactive |  |  |
| CC(=O)c1ccc(N2CCN(Cc3cc(C(=O)/C=C/c4ccc[nH]4)ccc3O)CC2)cc1 | 1700 nM | 19000 nM | 20100 nM | 17900 nM | 24700 nM | inactive |  |  |  |  |  |  |
| O=C(/C=C/c1ccc2c(c1)OCO2)c1ccc(N2CCN(Cc3cc(C(=O)/C=C/c4ccc5c(c4)OCO5)ccc3O)CC2)cc1 | 2100 nM |  |  |  |  | inactive | inactive | inactive | inactive | inactive |  |  |
| Cc1ccc(/C=C/C(=O)c2ccc(N3CCN(Cc4cc(C(=O)/C=C/c5ccc(C)o5)ccc4O)CC3)cc2)o1 | 2400 nM |  |  |  |  | inactive | inactive | inactive | inactive | inactive |  |  |
| COc1cc(C(=O)/C=C/c2cccs2)cc(CN2CCN(c3ccc(C(=O)/C=C/c4cccs4)cc3)CC2)c1O | 2700 nM |  |  |  |  | inactive | inactive | inactive | inactive | inactive |  |  |
| COc1cc(C(C)=O)cc(CN2CCN(c3ccc(C(C)=O)cc3)CC2)c1O | 15900 nM |  |  |  |  | inactive | inactive | inactive | inactive | inactive |  |  |

Continued, in another order:

| IC50 [1] | SMILES | GI50 (KB [2]) | GI50 (A549 [3]) | GI50 (DU-145 [4]) | GI50 (HCT-8 [5]) | inhibition (BV-2 [6]) | Activity (A549 [7]) | Activity (HCT-8 [8]) | Activity (KB [9]) | Activity (DU-145 [10]) | inhibition (BV-2 [11]) | inhibition (BV-2 [12]) |
| --- | --- | --- | --- | --- | --- | --- | --- | --- | --- | --- | --- | --- |
| 3500 nM | COc1ccc(/C=C/C(=O)c2ccc(N3CCN(Cc4cc(C(=O)/C=C/c5ccc(OC)cc5)cc(OC)c4O)CC3)cc2)cc1 |  |  |  |  | inactive | inactive | inactive | inactive | inactive |  |  |
| 500 nM | COc1ccc(/C=C/C(=O)c2ccc(N3CCN(Cc4cc(C(=O)/C=C/c5ccc(OC)cc5)ccc4O)CC3)cc2)cc1 |  |  |  |  | inactive | inactive | inactive | inactive | inactive | Active | Active |
| 6600 nM | CC(=O)c1ccc(N2CCN(Cc3cc(C(C)=O)ccc3O)CC2)cc1 |  |  |  |  | inactive | inactive | inactive | inactive | inactive |  |  |
| 1600 nM | COc1cc(C(=O)/C=C/c2ccccn2)cc(CN2CCN(c3ccc(C(=O)/C=C/c4ccccn4)cc3)CC2)c1O | 3980 nM | 1000 nM | 1300 nM | 700 nM | inactive |  |  |  |  |  |  |
| 7500 nM | Cc1ccsc1/C=C/C(=O)c1ccc(N2CCN(Cc3cc(C(=O)/C=C/c4sccc4C)ccc3O)CC2)cc1 |  |  |  |  | inactive | inactive | inactive | inactive | inactive |  |  |
| 1700 nM | O=C(/C=C/c1ccco1)c1ccc(N2CCN(Cc3cc(C(=O)/C=C/c4ccco4)ccc3O)CC2)cc1 |  |  |  |  | inactive | inactive | inactive | inactive | inactive |  |  |
| 1900 nM | O=C(/C=C/c1cccs1)c1ccc(N2CCN(Cc3cc(C(=O)/C=C/c4cccs4)ccc3O)CC2)cc1 | > 37000 nM | > 37000 nM | 29200 nM | > 37000 nM | inactive |  |  |  |  |  |  |
| 3100 nM | COc1cc(C(=O)/C=C/c2sccc2C)cc(CN2CCN(c3ccc(C(=O)/C=C/c4sccc4C)cc3)CC2)c1O |  |  |  |  | inactive | inactive | inactive | inactive | inactive |  |  |
| 30500 nM | O=C(/C=C/c1ccccc1Cl)c1ccc(N2CCN(Cc3cc(C(=O)/C=C/c4ccccc4Cl)ccc3O)CC2)cc1 |  |  |  |  | inactive | inactive | inactive | inactive | inactive |  |  |
| 1400 nM | O=C(/C=C/c1ccccn1)c1ccc(N2CCN(Cc3cc(C(=O)/C=C/c4ccccn4)ccc3O)CC2)cc1 | 1230 nM | 1080 nM | 1250 nM | 1260 nM | inactive |  |  |  |  |  |  |
| 1900 nM | CC(=O)c1ccc(N2CCN(Cc3cc(C(=O)/C=C/c4cccn4C)ccc3O)CC2)cc1 | 39100 nM | 31200 nM | > 45100 nM | > 45100 nM | inactive |  |  |  |  |  |  |
| 10900 nM | COc1cc(C(=O)/C=C/c2ccccc2Cl)cc(CN2CCN(c3ccc(C(=O)/C=C/c4ccccc4Cl)cc3)CC2)c1O |  |  |  |  | inactive | inactive | inactive | inactive | inactive |  |  |
